Data reported in ChEMBL document CHEMBL1134356, “Correlation of anti-HIV activity with anion spacing in a series of cosalane analogues with extended polycarboxylate pharmacophores” (J Med Chem, 2001).

What was measured:
MT4 [1] = test: 50% cell death in uninfected MT-4 cells was determined using MTS cytoprotection assay; type: functional; settings: Homo sapiens, in the assay text read “MTT cytoprotection assay” for “MTS cytoprotection assay”
Method in brief: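 MT-4 cells at 6 × 10^5 cells/mL, infected with HIV-1 IIIB or HIV-2 ROD at 100–300 CCID50, or mock-infected. Serial 5-fold compound dilutions, triplicate wells. After 5 days, viability read by MTT reduction at 540 and 690 nm, median OD of three wells. CC50 is 50% drop in OD540 of mock-infected cells; EC50 is 50% protection from viral cytopathic effect.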

[2] = In vitro inhibition of cytopathic effect was determined against HIV-1 IIIB in MT-4 cells using MTT cytoprotection assay; settings: MT4
CEM-SS = test: 50% cell death in uninfected CEM-SS cells was determined using MTS cytoprotection assay; type: functional; settings: Homo sapiens
Method in brief: (§1)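 CEM-SS cells from exponential culture, 5 × 10^3 per well, mixed with pretitered HIV-1 RF and serially diluted compound. Incubated 6 days at 37 °C, 5% CO2. MTS added, colour developed overnight at 37 °C, read at 490 nm, expressed as percent of uninfected drug-free control. EC50 is 50% protection from cytopathic effect; CC50 is 50% death of uninfected cells. Triplicates on each of two sister plates, plate values averaged.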

[3] = In vitro inhibition of cytopathic effect was determined against HIV-1 RF in CEM-SS cells using MTS cytoprotection assay; type: functional, cell-based; method in brief: as §1
MT4 [4] = test: In vitro inhibition of cytopathic effect was determined against HIV-1 IIIB in MT-4 cells using MTT cytoprotection assay; settings: Homo sapiens

Structure (SMILES)	CC50 (MT4 [1]) [µM]	EC50 [2] [µM]	CC50 (CEM-SS) [µM]	EC50 [3] [µM]	EC50 (MT4 [4]) [µM]
CC(C)CCCC(C)[C@H]1CC[C@H]2[C@@H]3CCC4C[C@@H](CCC=C(c5cc(Cl)c(O)c(C(=O)NCC(=O)OC(C)(C)C)c5)c5cc(Cl)c(O)c(C(=O)NCC(=O)OC(C)(C)C)c5)CC[C@]4(C)[C@H]3CC[C@]12C (some centres undefined)	> 125	> 125	> 125		
CC(C)CCCC(C)[C@H]1CC[C@H]2[C@@H]3CCC4C[C@@H](CCC=C(c5cc(Cl)c(O)c(C(=O)O)c5)c5cc(Cl)c(O)c(C(=O)O)c5)CC[C@]4(C)[C@H]3CC[C@]12C (some centres undefined)	> 125	3		5.1	
CC(C)CCCC(C)[C@H]1CC[C@H]2[C@@H]3CCC4C[C@@H](CCC=C(c5cc(Cl)c(OCc6cccc(C(=O)O)c6)c(C(=O)O)c5)c5cc(Cl)c(OCc6cccc(C(=O)O)c6)c(C(=O)O)c5)CC[C@]4(C)[C@H]3CC[C@]12C (some centres undefined)	76				
CC(C)CCCC(C)[C@H]1CC[C@H]2[C@@H]3CCC4C[C@@H](CCCC(c5cc(Cl)c(OCc6ccc(C(=O)O)cc6)c(C(=O)O)c5)c5cc(Cl)c(OCc6ccc(C(=O)O)cc6)c(C(=O)O)c5)CC[C@]4(C)[C@H]3CC[C@]12C (some centres undefined)	> 125	5.1	> 200	4.8	
CC(C)CCCC(C)[C@H]1CC[C@H]2[C@@H]3CCC4C[C@@H](CCC=C(c5cc(Cl)c(O)c(C(=O)N[C@@H](Cc6ccccc6)C(=O)O)c5)c5cc(Cl)c(O)c(C(=O)N[C@@H](Cc6ccccc6)C(=O)O)c5)CC[C@]4(C)[C@H]3CC[C@]12C (some centres undefined)	62	> 62	> 200	> 200	
CC(C)CCCC(C)[C@H]1CC[C@H]2[C@@H]3CCC4C[C@@H](CCC=C(c5cc(Cl)c(O)c(C(=O)N[C@@H](CC(=O)O)C(=O)O)c5)c5cc(Cl)c(O)c(C(=O)N[C@@H](CC(=O)O)C(=O)O)c5)CC[C@]4(C)[C@H]3CC[C@]12C (some centres undefined)	> 125		90		
CC(C)CCCC(C)[C@H]1CC[C@H]2[C@@H]3CCC4C[C@@H](CCC=C(c5cc(Cl)c(OCc6ccccc6C(=O)O)c(C(=O)O)c5)c5cc(Cl)c(OCc6ccccc6C(=O)O)c(C(=O)O)c5)CC[C@]4(C)[C@H]3CC[C@]12C (some centres undefined)		> 37		39.8	
CC(C)CCCC(C)[C@H]1CC[C@H]2[C@@H]3CCC4C[C@@H](CCC=C(c5cc(Cl)c(OCc6ccc(-c7ccc(C(=O)O)cc7)cc6)c(C(=O)O)c5)c5cc(Cl)c(OCc6ccc(-c7ccc(C(=O)O)cc7)cc6)c(C(=O)O)c5)CC[C@]4(C)[C@H]3CC[C@]12C (some centres undefined)	100	> 100		> 100	
CC(C)CCCC(C)[C@H]1CC[C@H]2[C@@H]3CCC4C[C@@H](CCC=C(c5cc(Cl)c(O)c(C(=O)NCC(=O)O)c5)c5cc(Cl)c(O)c(C(=O)NCC(=O)O)c5)CC[C@]4(C)[C@H]3CC[C@]12C (some centres undefined)	> 125		> 200	3.4	57.6
COc1c(Cl)cc(Cc2cc(C(=CCC[C@H]3CC[C@@]4(C)C(CC[C@H]5[C@@H]6CC[C@H](C(C)CCCC(C)C)[C@@]6(C)CC[C@@H]54)C3)c3cc(Cc4cc(Cl)c(OC)c(C(=O)O)c4)c(OC)c(C(=O)O)c3)cc(C(=O)O)c2OC)cc1C(=O)O (some centres undefined)	41	12.5	50	2.9	
CC(C)CCCC(C)[C@H]1CC[C@H]2[C@@H]3CCC4C[C@@H](CCC=C(c5cc(Cl)c(OCc6ccc(-c7cccc(C(=O)O)c7)cc6)c(C(=O)O)c5)c5cc(Cl)c(OCc6ccc(-c7cccc(C(=O)O)c7)cc6)c(C(=O)O)c5)CC[C@]4(C)[C@H]3CC[C@]12C (some centres undefined)	79	12		6.1	
CC(C)CCCC(C)[C@H]1CC[C@H]2[C@@H]3CCC4C[C@@H](CCC=C(c5cc(Cl)c(OCc6ccc(-c7ccccc7C(=O)O)cc6)c(C(=O)O)c5)c5cc(Cl)c(OCc6ccc(-c7ccccc7C(=O)O)cc6)c(C(=O)O)c5)CC[C@]4(C)[C@H]3CC[C@]12C (some centres undefined)		10.1		5.2	
CC(C)CCCC(C)[C@H]1CC[C@H]2[C@@H]3CCC4C[C@@H](CCC=C(c5cc(Cl)c(OCc6ccc(CC(=O)O)cc6)c(C(=O)O)c5)c5cc(Cl)c(OCc6ccc(CC(=O)O)cc6)c(C(=O)O)c5)CC[C@]4(C)[C@H]3CC[C@]12C (some centres undefined)		4.1		1.8	
COc1ccc(C(=O)Nc2cc(C(=CCC[C@H]3CC[C@@]4(C)C(CC[C@H]5[C@@H]6CC[C@H](C(C)CCCC(C)C)[C@@]6(C)CC[C@@H]54)C3)c3cc(NC(=O)c4ccc(OC)c(C(=O)O)c4)c(OC)c(C(=O)O)c3)cc(C(=O)O)c2OC)cc1C(=O)O (some centres undefined)	81	8.4	47	28.6	
CC(C)CCCC(C)[C@H]1CC[C@H]2[C@@H]3CCC4C[C@@H](CCC=C(c5cc(Cl)c(O)c(C(=O)NCCC(=O)O)c5)c5cc(Cl)c(O)c(C(=O)NCCC(=O)O)c5)CC[C@]4(C)[C@H]3CC[C@]12C (some centres undefined)	> 125	73.8	> 200		
CC(C)CCCC(C)[C@H]1CC[C@H]2[C@@H]3CCC4C[C@@H](CCC=C(c5cc(Cl)c(O)c(C(=O)N[C@@H](CCC(=O)O)C(=O)O)c5)c5cc(Cl)c(O)c(C(=O)N[C@@H](CCC(=O)O)C(=O)O)c5)CC[C@]4(C)[C@H]3CC[C@]12C (some centres undefined)	> 125	8.9	82		
CC(C)CCCC(C)[C@H]1CC[C@H]2[C@@H]3CCC4C[C@@H](CCCC(c5cc(Cl)c(O)c(C(=O)NCC(=O)O)c5)c5cc(Cl)c(O)c(C(=O)NCC(=O)O)c5)CC[C@]4(C)[C@H]3CC[C@]12C (some centres undefined)	> 125	39.4	> 200		
CC(C)CCCC(C)[C@H]1CC[C@H]2[C@@H]3CCC4C[C@@H](CCCC(c5cc(Cl)c(O)c(C(=O)N[C@@H](CCC(=O)O)C(=O)O)c5)c5cc(Cl)c(O)c(C(=O)N[C@@H](CCC(=O)O)C(=O)O)c5)CC[C@]4(C)[C@H]3CC[C@]12C (some centres undefined)	> 125	10.3	34		
CC(C)CCCC(C)[C@H]1CC[C@H]2[C@@H]3CCC4C[C@@H](CCC=C(c5cc(Cl)c(OCc6ccc(C(=O)O)cc6)c(C(=O)O)c5)c5cc(Cl)c(OCc6ccc(C(=O)O)cc6)c(C(=O)O)c5)CC[C@]4(C)[C@H]3CC[C@]12C (some centres undefined)	89			0.5	
CC(C)CCCC(C)[C@H]1CC[C@H]2[C@@H]3CCC4C[C@@H](CCC=C(c5cc(Cl)c(O)c(C(=O)N[C@@H](CC(C)C)C(=O)O)c5)c5cc(Cl)c(O)c(C(=O)N[C@@H](CC(C)C)C(=O)O)c5)CC[C@]4(C)[C@H]3CC[C@]12C (some centres undefined)	> 125	63.4	> 200	40	
